Test results taken from ChEMBL document CHEMBL3352211, “Ganoboninketals A-C, Antiplasmodial 3,4-seco-27-Norlanostane Triterpenes from Ganoderma boninense Pat” (J Nat Prod, 2014).

Key:
RAW264.7 [1] = assay: Cytotoxicity against mouse RAW264.7 cells assessed as reduction in cell viability at 200 uM; format: cell-based; details: raw264.7, 200 µM
Plasmodium falciparum = assay: Antiplasmodial activity against Plasmodium falciparum 3D7 infected in human RBC assessed as reduction in parasitemia after 48 hrs by fluorescence assay; format: functional, organism-based; details: 3D7, 48 h
Outline: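 P. falciparum 3D7 was grown in human RBCs in Albumax II-supplemented RPMI 1640. Assay cultures at 2% hematocrit and 1% parasitemia were exposed to compounds (DMSO solvent) for about 48 h at 37 °C. Parasite DNA was labelled with PicoGreen in TE buffer pH 7.5 with 2% Triton X-100 for 30 min in the dark and read at ex 485 / em 538 nm. IC50 came from linear interpolation; three independent experiments, each in triplicate.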

RAW264.7 [2] = assay: Antiinflammatory activity in mouse RAW264.7 cells assessed as inhibition of NO production after 24 hrs by Griess assay; format: functional, cell-based; details: RAW264.7, 24 h
Outline: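 RAW 264.7 mouse macrophages were kept in RPMI 1640 with 10% heat-inactivated FBS, penicillin and streptomycin at 37 °C and 5% CO2. They were seeded at 5 × 10^5 cells/mL. After 1 h, LPS (1 mg/mL as printed) and graded compound concentrations (DMSO solvent) were added for 24 h. Supernatant NO was measured by Griess reaction.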

A549 = assay: Cytotoxicity against human A549 cells assessed as reduction in cell viability after 72 hrs by MTT assay; format: functional, cell-based; details: A549, 72 h
Outline: (§1)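 Cells were exposed to compounds (DMSO solvent) for 72 h at 37 °C in 5% CO2. MTT (0.5 mg/mL in medium) was added for 4 h, and formazan was dissolved in DMSO and read at 540 nm. Inhibition rates were plotted against concentration to give IC50 (±SD); three independent experiments, each in triplicate.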

HeLa = assay: Cytotoxicity against human HeLa cells assessed as reduction in cell viability after 72 hrs by MTT assay; format: functional, cell-based; outline: as §1

Compound | Activity (RAW264.7 [1]) | IC50 (Plasmodium falciparum) [µM] | IC50 (RAW264.7 [2]) [µM] | IC50 (A549) [µM] | IC50 (HeLa) [µM]
C=C(C)[C@@H]1CC(=O)C2=C(C(=O)C[C@]34CO[C@@]5(CC)CC[C@](C)(O5)[C@H]3CC[C@@]24C)[C@@]1(C)CCC(=O)OC | Non-toxic | 7.9 | 24.3 | > 100 | 65.5
C=C(C)[C@@H]1C[C@H](OC(C)=O)C2=C(C(=O)C[C@]34CO[C@@]5(CC)CC[C@](C)(O5)[C@H]3CC[C@@]24C)[C@@]1(C)CCC(=O)OC | Non-toxic | 4 | 98.3 | 47.6 | > 100
C=C(C)[C@@H]1C[C@H](OC(C)=O)[C@]23OC[C@]4(CC(=O)[C@@H]2[C@@]1(C)CCC(=O)OC)[C@@]3(C)CC[C@@]41O[C@@]2(CC)CC[C@]1(C)O2 | Non-toxic | 1.7 | 60.9 | 35.8 | > 100
C[C@@H]1CC[C@H]2[C@@H](C)C(=O)O[C@@H]3O[C@@]4(C)CC[C@@H]1[C@]32OO4 [ARTEMISININ] |  | 0.0304 |  |  | 
C[C@]12CCC(=O)C=C1CC[C@@H]1[C@@H]2[C@@H](O)C[C@@]2(C)[C@H]1CC[C@]2(O)C(=O)CO [HYDROCORTISONE] |  |  | 53.7 |  | 
